Laboratory results taken from ChEMBL document CHEMBL4024754, “Development of Potent, Protease-Resistant Agonists of the Parathyroid Hormone Receptor with Broad β Residue Distribution” (J Med Chem, 2017).
pEC50: −log10 of the molar value. The source made the active and inactive calls. No cut-off for these calls is given here. Peptide text beside a SMILES is read from it. * marks the point of attachment. ACPC(1S,2S) = N[C@H]1CCC[C@@H]1C(=O)*

Columns and labels:
Format in all cases: functional, cell-based
[1] = target: T1, Parathyroid hormone/parathyroid hormone-related peptide receptor (Homo sapiens) (UniProt Q03431); assay: Agonist activity at human PTH1 receptor expressed in human GP2.3 cells assessed as induction of cAMP after 12 to 20 mins by luciferase reporter gene assay relative to PTH(1 to 34 residues)-NH2
T1 sequence (whole entry): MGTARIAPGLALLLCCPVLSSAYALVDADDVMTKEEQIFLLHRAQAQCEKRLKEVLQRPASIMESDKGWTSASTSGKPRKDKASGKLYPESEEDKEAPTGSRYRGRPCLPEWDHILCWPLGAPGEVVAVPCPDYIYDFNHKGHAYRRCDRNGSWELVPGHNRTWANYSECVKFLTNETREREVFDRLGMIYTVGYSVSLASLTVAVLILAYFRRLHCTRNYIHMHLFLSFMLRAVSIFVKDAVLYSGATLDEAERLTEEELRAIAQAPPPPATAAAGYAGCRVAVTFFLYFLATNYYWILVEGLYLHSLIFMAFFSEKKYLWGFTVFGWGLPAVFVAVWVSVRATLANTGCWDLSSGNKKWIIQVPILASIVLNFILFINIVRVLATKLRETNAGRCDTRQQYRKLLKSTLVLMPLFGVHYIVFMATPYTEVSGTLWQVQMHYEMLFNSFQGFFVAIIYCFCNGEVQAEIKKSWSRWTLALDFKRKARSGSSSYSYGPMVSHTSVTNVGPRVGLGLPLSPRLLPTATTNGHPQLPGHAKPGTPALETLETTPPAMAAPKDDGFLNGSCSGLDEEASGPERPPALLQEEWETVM

[2] = target: T2, Parathyroid hormone/parathyroid hormone-related peptide receptor (Homo sapiens, UniProt Q03431); assay: Agonist activity at human PTH1 receptor expressed in human GP2.3 cells assessed as induction of cAMP after 12 to 20 mins by luciferase reporter gene assay; conditions: for pEC50: read-out: EC50
T2 sequence (Q03431 whole entry): T1 sequence (whole entry)

[3] = target: T1, Parathyroid hormone/parathyroid hormone-related peptide receptor (Homo sapiens); assay: Agonist activity at extracellular domain truncate human PTH1 receptor expressed in GD5 cells assessed as induction of cAMP after 12 to 20 mins by luciferase reporter gene assay
How it was run: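 HEK293-derived lines stably expressing Glosensor cAMP reporter plus full-length human PTHR1 (GP2.3) or ECD-truncated PTHR1 (GD5). Confluent monolayers preincubated at room temperature in CO2-independent medium with 0.5 mM D-luciferin until baseline stable (30 min), then varied agonist concentrations added. Maximal luminescence (12−20 min) used for sigmoidal variable-slope fits.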

SMILES	fold change (FC) [1]	pEC50 [2]	Activity [3]	EC50 [2]
CC[C@H](C)[C@H](NC(=O)[C@H](CCC(=O)O)NC(=O)[C@H](CO)NC(=O)[C@@H](NC(=O)[C@@H](N)CO)C(C)C)C(=O)N[C@@H](CCC(N)=O)C(=O)N[C@H]1CCC[C@@H]1C(=O)N[C@@H](CCSC)C(=O)N[C@@H](Cc1cnc[nH]1)C(=O)N[C@@H](CC(N)=O)C(=O)N[C@@H](CC(C)C)C(=O)NCC(=O)N[C@@H](CCCCN)C(=O)N[C@@H](Cc1cnc[nH]1)C(=O)N[C@@H](CC(C)C)C(=O)N[C@@H](CC(N)=O)C(=O)N[C@@H](CO)C(=O)N[C@@H](CCSC)C(=O)N[C@@H](CCC(=O)O)C(=O)N[C@@H](CCCNC(=N)N)C(=O)N[C@H](C(=O)N[C@@H](CCC(=O)O)C(=O)N[C@@H](Cc1c[nH]c2ccccc12)C(=O)N[C@@H](CC(C)C)C(=O)N[C@@H](CCCNC(=N)N)C(=O)N[C@@H](CCCCN)C(=O)N[C@@H](CCCCN)C(=O)N[C@@H](CC(C)C)C(=O)N[C@@H](CCC(N)=O)C(=O)N[C@@H](CC(=O)O)C(=O)N[C@H](C(=O)N[C@@H](Cc1cnc[nH]1)C(=O)N[C@@H](CC(N)=O)C(=O)N[C@@H](Cc1ccccc1)C(N)=O)C(C)C)C(C)C	1.3	9.92	Active	
CC[C@H](C)[C@H](NC(=O)[C@H](CCC(=O)O)NC(=O)[C@H](CO)NC(=O)[C@@H](NC(=O)[C@@H](N)CO)C(C)C)C(=O)N[C@@H](CCC(N)=O)C(=O)N[C@@H](CC(C)C)C(=O)N[C@H]1CCC[C@@H]1C(=O)N[C@@H](Cc1cnc[nH]1)C(=O)N[C@@H](CC(N)=O)C(=O)N[C@@H](CC(C)C)C(=O)NCC(=O)N[C@@H](CCCCN)C(=O)N[C@@H](Cc1cnc[nH]1)C(=O)N[C@@H](CC(C)C)C(=O)N[C@@H](CC(N)=O)C(=O)N[C@@H](CO)C(=O)N[C@@H](CCSC)C(=O)N[C@@H](CCC(=O)O)C(=O)N[C@@H](CCCNC(=N)N)C(=O)N[C@H](C(=O)N[C@@H](CCC(=O)O)C(=O)N[C@@H](Cc1c[nH]c2ccccc12)C(=O)N[C@@H](CC(C)C)C(=O)N[C@@H](CCCNC(=N)N)C(=O)N[C@@H](CCCCN)C(=O)N[C@@H](CCCCN)C(=O)N[C@@H](CC(C)C)C(=O)N[C@@H](CCC(N)=O)C(=O)N[C@@H](CC(=O)O)C(=O)N[C@H](C(=O)N[C@@H](Cc1cnc[nH]1)C(=O)N[C@@H](CC(N)=O)C(=O)N[C@@H](Cc1ccccc1)C(N)=O)C(C)C)C(C)C	107	8.01	Active	
CC[C@H](C)[C@H](NC(=O)[C@H]1CCC[C@@H]1NC(=O)[C@H](CO)NC(=O)[C@@H](NC(=O)[C@@H](N)CO)C(C)C)C(=O)N[C@@H](CCC(N)=O)C(=O)N[C@@H](CC(C)C)C(=O)N[C@@H](CCSC)C(=O)N[C@@H](Cc1cnc[nH]1)C(=O)N[C@@H](CC(N)=O)C(=O)N[C@@H](CC(C)C)C(=O)NCC(=O)N[C@@H](CCCCN)C(=O)N[C@@H](Cc1cnc[nH]1)C(=O)N[C@@H](CC(C)C)C(=O)N[C@@H](CC(N)=O)C(=O)N[C@@H](CO)C(=O)N[C@@H](CCSC)C(=O)N[C@@H](CCC(=O)O)C(=O)N[C@@H](CCCNC(=N)N)C(=O)N[C@H](C(=O)N[C@@H](CCC(=O)O)C(=O)N[C@@H](Cc1c[nH]c2ccccc12)C(=O)N[C@@H](CC(C)C)C(=O)N[C@@H](CCCNC(=N)N)C(=O)N[C@@H](CCCCN)C(=O)N[C@@H](CCCCN)C(=O)N[C@@H](CC(C)C)C(=O)N[C@@H](CCC(N)=O)C(=O)N[C@@H](CC(=O)O)C(=O)N[C@H](C(=O)N[C@@H](Cc1cnc[nH]1)C(=O)N[C@@H](CC(N)=O)C(=O)N[C@@H](Cc1ccccc1)C(N)=O)C(C)C)C(C)C			Active	Not Active
CC[C@H](C)[C@H](NC(=O)[C@H](CCC(=O)O)NC(=O)[C@H](CO)NC(=O)[C@@H](NC(=O)[C@@H](N)CO)C(C)C)C(=O)N[C@@H](CCC(N)=O)C(=O)N[C@@H](CC(C)C)C(=O)N[C@@H](CCSC)C(=O)N[C@H]1CNC[C@@H]1C(=O)N[C@@H](CC(N)=O)C(=O)N[C@@H](CC(C)C)C(=O)NCC(=O)N[C@@H](CCCCN)C(=O)N[C@@H](Cc1cnc[nH]1)C(=O)N[C@@H](CC(C)C)C(=O)N[C@@H](CC(N)=O)C(=O)N[C@@H](CO)C(=O)N[C@@H](CCSC)C(=O)N[C@@H](CCC(=O)O)C(=O)N[C@@H](CCCNC(=N)N)C(=O)N[C@H](C(=O)N[C@@H](CCC(=O)O)C(=O)N[C@@H](Cc1c[nH]c2ccccc12)C(=O)N[C@@H](CC(C)C)C(=O)N[C@@H](CCCNC(=N)N)C(=O)N[C@@H](CCCCN)C(=O)N[C@@H](CCCCN)C(=O)N[C@@H](CC(C)C)C(=O)N[C@@H](CCC(N)=O)C(=O)N[C@@H](CC(=O)O)C(=O)N[C@H](C(=O)N[C@@H](Cc1cnc[nH]1)C(=O)N[C@@H](CC(N)=O)C(=O)N[C@@H](Cc1ccccc1)C(N)=O)C(C)C)C(C)C			Active	Not Active
CC[C@H](C)[C@H](NC(=O)[C@H](CCC(=O)O)NC(=O)[C@H](CO)NC(=O)[C@@H](NC(=O)[C@H]1CCC[C@@H]1N)C(C)C)C(=O)N[C@@H](CCC(N)=O)C(=O)N[C@@H](CC(C)C)C(=O)N[C@@H](CCSC)C(=O)N[C@@H](Cc1cnc[nH]1)C(=O)N[C@@H](CC(N)=O)C(=O)N[C@@H](CC(C)C)C(=O)NCC(=O)N[C@@H](CCCCN)C(=O)N[C@@H](Cc1cnc[nH]1)C(=O)N[C@@H](CC(C)C)C(=O)N[C@@H](CC(N)=O)C(=O)N[C@@H](CO)C(=O)N[C@@H](CCSC)C(=O)N[C@@H](CCC(=O)O)C(=O)N[C@@H](CCCNC(=N)N)C(=O)N[C@H](C(=O)N[C@@H](CCC(=O)O)C(=O)N[C@@H](Cc1c[nH]c2ccccc12)C(=O)N[C@@H](CC(C)C)C(=O)N[C@@H](CCCNC(=N)N)C(=O)N[C@@H](CCCCN)C(=O)N[C@@H](CCCCN)C(=O)N[C@@H](CC(C)C)C(=O)N[C@@H](CCC(N)=O)C(=O)N[C@@H](CC(=O)O)C(=O)N[C@H](C(=O)N[C@@H](Cc1cnc[nH]1)C(=O)N[C@@H](CC(N)=O)C(=O)N[C@@H](Cc1ccccc1)C(N)=O)C(C)C)C(C)C ({ACPC(1S,2S)}-VSEIQLMHNLGKHLNSMERVEWLRKKLQDVHNF-NH2)	1.6	9.82	Active	
CC[C@H](C)[C@H](NC(=O)[C@H](CCC(=O)O)NC(=O)[C@H](CO)NC(=O)[C@H]1CCC[C@@H]1NC(=O)[C@@H](N)CO)C(=O)N[C@@H](CCC(N)=O)C(=O)N[C@@H](CC(C)C)C(=O)N[C@@H](CCSC)C(=O)N[C@@H](Cc1cnc[nH]1)C(=O)N[C@@H](CC(N)=O)C(=O)N[C@@H](CC(C)C)C(=O)NCC(=O)N[C@@H](CCCCN)C(=O)N[C@@H](Cc1cnc[nH]1)C(=O)N[C@@H](CC(C)C)C(=O)N[C@@H](CC(N)=O)C(=O)N[C@@H](CO)C(=O)N[C@@H](CCSC)C(=O)N[C@@H](CCC(=O)O)C(=O)N[C@@H](CCCNC(=N)N)C(=O)N[C@H](C(=O)N[C@@H](CCC(=O)O)C(=O)N[C@@H](Cc1c[nH]c2ccccc12)C(=O)N[C@@H](CC(C)C)C(=O)N[C@@H](CCCNC(=N)N)C(=O)N[C@@H](CCCCN)C(=O)N[C@@H](CCCCN)C(=O)N[C@@H](CC(C)C)C(=O)N[C@@H](CCC(N)=O)C(=O)N[C@@H](CC(=O)O)C(=O)N[C@H](C(=O)N[C@@H](Cc1cnc[nH]1)C(=O)N[C@@H](CC(N)=O)C(=O)N[C@@H](Cc1ccccc1)C(N)=O)C(C)C)C(C)C	3	9.57	Active	
